Data set [1] relates to Staphylococcus aureus. Put plainly: Bactericidal activity against Staphylococcus aureus ATCC 29213 at pH 7 after 1 hr by CLSI method. Type of data set: functional. The note with it: ATCC 29213, 1 h. The method, boiled down: (§1)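 MBC by modified CLSI M26-A: broth replaced with 0.9% acetate saline buffer pH 4 or PBS pH 7. Mid-log bacteria were centrifuged and resuspended in buffer, then added to serial twofold compound dilutions (final 10⁵–10⁶ CFU/mL) for 1 h at room temperature. Aliquots were plated on agar (24 h, 35 °C) and CFU counted. MBC is the lowest concentration giving >99.9% kill.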

The test system of data set [2] is Escherichia coli. Put plainly: Bactericidal activity against Escherichia coli ATCC 25922 at pH 7 after 1 hr by CLSI method. Type of data set: functional. The note with it: ATCC 25922, 1 h. The method, boiled down:
as §1

Data set [3] deals with Staphylococcus aureus. Put plainly: Bactericidal activity against Staphylococcus aureus ATCC 29213 at pH 4 after 1 hr by CLSI method. Conditions: ATCC 29213, 1 h. Type of data set: functional. The method, boiled down:
as §1

For data set [4], the system named is Escherichia coli. Put plainly: Bactericidal activity against Escherichia coli ATCC 25922 at pH 4 after 1 hr by CLSI method. Type of data set: functional. Conditions: ATCC 25922, 1 h. A digest of the protocol:
as §1

Data set [5] has as its system Human adenovirus 5. Put plainly: Virucidal activity against Adenovirus 5 ATCC VR-1516 infected in human A549 cells assessed as viral cytopathic effect at pH 7 incubated for 1 hr measured after 6 days by three-fold serial dilution assay. The class given is functional, organism-based. A digest of the protocol: (§2)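 Virus was diluted in 20 mM PBS or 5 mM acetate saline buffer with 2.5% glycerol and mixed 1:1 with threefold compound dilutions (quadruplicate) for 60 min at room temperature. It was neutralized with 2× D-MEM/F12 plus 20% FBS for 60 min, then adsorbed 1–2 h at 37 °C onto A549 (Ad5) or Vero (HSV-1) cells. Cells were washed, grown 6 days, and CPE read by CCK-8. IC50 came from a sigmoidal fit with top fixed at 100.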

Data set [6] deals with Human alphaherpesvirus 1. Put plainly: Virucidal activity against Herpes simplex virus (type 1 / strain F) ATCC VR-733 infected in african geen monkey Vero cells assessed as viral cytopathic effect at pH 7 incubated for 1 hr measured after 6 days by three-fold serial dilution assay. Type of data set: functional, organism-based. The method, boiled down: as §2
Data set [7] has as its system Human adenovirus 5. Put plainly: Virucidal activity against Adenovirus 5 ATCC VR-1516 infected in human A549 cells assessed as viral cytopathic effect at pH 4 incubated for 1 hr measured after 6 days by three-fold serial dilution assay. Type of data set: functional, organism-based. A digest of the protocol:
as §2

Data set [8] in a line: Toxicity in epiocular tissue irritancy model (unknown origin) assessed as tissue viability up to 46 mins relative to control. Type of data set: tissue-based, Eye. The note with it: read-out: Activity. A digest of the protocol:
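EpiOcular tissue model: after exposure, tissues were rinsed in PBS and held in MTT for 3 h, then extracted overnight. Viability was read from MTT absorbance against untreated control and correlated with a Draize-type irritancy score.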

Data set [9] concerns Human adenovirus 5. Put plainly: Ratio of IC50 for Adenovirus 5 ATCC VR-1516 at pH 7 to IC50 for Adenovirus 5 ATCC VR-1516 at pH 4. The class given is functional. The method, boiled down:
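Ad5 virucidal IC50 was determined in PBS (pH 7) and acetate saline buffer (pH 4) using 60 min room-temperature exposure, neutralization, A549 infection, 6-day CPE by CCK-8 and sigmoidal fit. The ratio is IC50 at pH 7 over IC50 at pH 4.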

Data set [10] deals with Staphylococcus aureus. Put plainly: Ratio of MBC for Staphylococcus aureus ATCC 29213 at pH 7 to MBC for Staphylococcus aureus ATCC 29213 at pH 4. Type of data set: functional. The method, boiled down:
(§3)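 MBC was measured in PBS pH 7 and in acetate saline buffer pH 4 (1 h room-temperature exposure, >99.9% kill endpoint, CFU plating). The ratio is MBC at pH 7 over MBC at pH 4.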

The subject of data set [11] is Escherichia coli. Put plainly: Ratio of MBC for Escherichia coli ATCC 25922 at pH 7 to MBC for Escherichia coli ATCC 25922 at pH 4. The class given is functional. A digest of the protocol: as §3
Data set [12] can be described thus: Stability of the compound in aqueous solution. The class given is physicochemical. Conditions: buffer.
The mark [13] stands for this setting: Human mastadenovirus C, ATCC VR-1516, A549, read-out: IC50.
The mark [14] stands for this setting: Human alphaherpesvirus 1, Strain F ATCC VR 733, Vero, read-out: IC50.

Experimental findings from ChEMBL document CHEMBL2429787, “Sulfonyl-polyol N,N-dichloroamines with rapid, broad-spectrum antimicrobial activity” (Bioorg Med Chem Lett, 2013) are described below.

Each structure is given as a SMILES string. In brackets after ≈: the same amount, converted by molar mass.

With `CN(CCO)S(=O)(=O)CCC(C)(C)N(Cl)Cl`, the minimal bactericidal concentration (MBC) amounted to 128 µg/mL (≈ 437 µM) in data set [1], 64 µg/mL (≈ 218 µM) in data set [2], 1 µg/mL (≈ 3.41 µM) in data set [3] and 2 µg/mL (≈ 6.82 µM) in data set [4]. Also, the IC50 in data set [5] (setting [13]) turned out to be 14 µM; in data set [6] (setting [14]) it was 1200 nM; in [7] (setting [13]), 1500 nM.
For the molecule `CC(C)(CCS(=O)(=O)C[C@H](O)CO)N(Cl)Cl`, the MBC in [1] is 4 µg/mL (≈ 13.6 µM); in data set [2] it was 32 µg/mL (≈ 109 µM); in data set [3] it was 2 µg/mL (≈ 6.8 µM); in [4], 2 µg/mL (≈ 6.8 µM). Moreover, the IC50 in data set [5] (setting [13]) came out at 14 µM; in [6] (setting [14]), 1200 nM; in data set [7] (setting [13]), 2200 nM.
Take `CC(C)(CCS(=O)(=O)CCCCCCCCO)N(Cl)Cl`: the MBC in data set [1] stood at 128 µg/mL (≈ 367 µM); in [2] it was 256 µg/mL (≈ 735 µM). For the same molecule, the IC50 is 32 µM in data set [5] (setting [13]) and “ND(Unstable)” in data set [7] (a549).
Consider `CC(C)(CCS(=O)(=O)CC(O)CO)N(Cl)Cl` (stereo not drawn), for which the viability at 46 min in [8] is 50%. Also, the “Ratio IC50” value in [9] is recorded as 10. Moreover, the figures for the Ratio in data set [10] and in data set [11] were 2 and 8, respectively. Moreover, the MBC amounted to 4 µg/mL (≈ 13.6 µM) in data set [1], 16 µg/mL (≈ 54.4 µM) in data set [2], 2 µg/mL (≈ 6.8 µM) in data set [3] and 2 µg/mL (≈ 6.8 µM) in data set [4]. In addition, the IC50 was 26 µM in [5] (setting [13]), 1500 nM in data set [6] (setting [14]) and 2700 nM in data set [7] (setting [13]).
Consider `CC(=O)OCC(O)CS(=O)(=O)CCC(C)(C)N(Cl)Cl` (stereo not drawn), for which the MBC in data set [1] is 32 µg/mL (≈ 95.2 µM); in [2] it was 64 µg/mL (≈ 190 µM); in data set [3], 4 µg/mL (≈ 11.9 µM); in data set [4] it was 2 µg/mL (≈ 5.95 µM).
On to `CC(C)(CCS(=O)(=O)CCO)N(Cl)Cl`, for which, in [9], the “Ratio IC50” value turned out to be 3.2. The Ratio in data set [10] and in data set [11] was 16 throughout. Moreover, the MBC in [1] came to 16 µg/mL (≈ 60.6 µM); in [2] it was 8 µg/mL (≈ 30.3 µM); in data set [3], 1 µg/mL (≈ 3.79 µM); in data set [4], 0.5 µg/mL (≈ 1.89 µM). Also, the IC50 in data set [5] (setting [13]) worked out at 4.5 µM; in data set [6] (setting [14]), 700 nM; in [7] (setting [13]), 1400 nM.
Consider `CN(CCCO)S(=O)(=O)CCC(C)(C)N(Cl)Cl`, for which the IC50 entry in data set [5] (a549), in [6] (vero) and in data set [7] (a549) was “ND(Unstable)” in each case. Further, the Stability result in data set [12] was “Stable”.
Consider `CC(C)(CCS(=O)(=O)C(CO)C(O)CO)N(Cl)Cl` (stereo not drawn), for which the MBC amounted to 16 µg/mL (≈ 49.3 µM) in [1], 64 µg/mL (≈ 197 µM) in [2], 2 µg/mL (≈ 6.17 µM) in data set [3] and 2 µg/mL (≈ 6.17 µM) in data set [4]. Further, the IC50 in data set [5] (setting [13]) turned out to be 19 µM; in data set [6] (setting [14]), 3000 nM; in data set [7] (setting [13]) it was 1500 nM.
Turning to `CC(C)(CCS(=O)(=O)CCCCC(O)CO)N(Cl)Cl` (stereo not drawn), the IC50 result in data set [5] (a549), in [6] (vero) and in data set [7] (a549) was “ND(Unstable)” each time.
With `CC(C)(CCS(=O)(=O)CC(O)C(O)CO)N(Cl)Cl` (stereo not drawn), the MBC in data set [1] was 32 µg/mL (≈ 98.7 µM); in data set [2], 128 µg/mL (≈ 395 µM); in [3], 1 µg/mL (≈ 3.08 µM); in [4], 2 µg/mL (≈ 6.17 µM).
In the case of `CC(C)(CCS(=O)(=O)C[C@@H](O)CO)N(Cl)Cl`, the MBC stood at 4 µg/mL (≈ 13.6 µM) in data set [1], 32 µg/mL (≈ 109 µM) in [2], 1 µg/mL (≈ 3.4 µM) in [3] and 2 µg/mL (≈ 6.8 µM) in data set [4]. Also, the IC50 worked out at 13 µM in [5] (setting [13]), 1000 nM in [6] (setting [14]) and 2400 nM in data set [7] (setting [13]).
Consider `CC(C)(CS(=O)(=O)CCO)N(Cl)Cl`, for which the MBC in data set [3] and in [4] was 1 µg/mL (≈ 4 µM) in each case. In addition, the values for the IC50 result in [5] (a549), in [6] (vero) and in data set [7] (setting [13]) were “ND(Unstable)”, “ND(Unstable)” and 2300 nM, respectively.
`CC(C)(CO)CS(=O)(=O)CCC(C)(C)N(Cl)Cl`: the MBC in [1] was found to be 128 µg/mL (≈ 418 µM); in data set [2], 64 µg/mL (≈ 209 µM); in data set [3], 2 µg/mL (≈ 6.53 µM); in [4], 4 µg/mL (≈ 13.1 µM). For the same molecule, the IC50 in data set [5] (setting [13]) worked out at 9.6 µM; in data set [6] (setting [14]), 900 nM; in data set [7] (setting [13]), 1800 nM.
Consider `CC(C)(CCS(=O)(=O)CCCO)N(Cl)Cl`, for which the IC50 entry in data set [5] (a549), in data set [6] (vero) and in data set [7] (a549) was “ND(Unstable)” each time.
As for `CO[C@H]1O[C@H](CS(=O)(=O)CCC(C)(C)N(Cl)Cl)[C@@H](O)[C@H](O)[C@H]1O`, the MBC was determined as 256 µg/mL (≈ 646 µM) in [1], 512 µg/mL (≈ 1290 µM) in [2], 8 µg/mL (≈ 20.2 µM) in data set [3] and 8 µg/mL (≈ 20.2 µM) in data set [4].
For `CC(C)(CCS(=O)(=O)CCC(O)CO)N(Cl)Cl` (stereo not drawn), the MBC came out at 16 µg/mL (≈ 51.9 µM) in [1], 64 µg/mL (≈ 208 µM) in [2], 1 µg/mL (≈ 3.24 µM) in data set [3] and 2 µg/mL (≈ 6.49 µM) in [4]. The IC50 came out at 18 µM in data set [5] (setting [13]), 1200 nM in data set [6] (setting [14]) and 1400 nM in [7] (setting [13]).
`CC(=O)OCC(CS(=O)(=O)CCC(C)(C)N(Cl)Cl)OC(C)=O` (stereo not drawn): the MBC in data set [1] was 128 µg/mL (≈ 338 µM); in [2], 128 µg/mL (≈ 338 µM); in data set [3] it was 2 µg/mL (≈ 5.29 µM); in data set [4], 1 µg/mL (≈ 2.64 µM).
